DSG3 Ab inh = human desmoglein-3 autoantibody binding inhibition; DSG3-coupled beads, scFv-anti-DSG3-GFP binding, flow cytometry; active compounds read low; hit rate 0.48% among 310,000; P32926; binding (percent of control), % at 10 µM;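 active = binding more than 3 SD below its plate's average and above zero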;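 also: hits lower antibody fragment binding to DSG3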
Mcl1 Bid PPI = Mcl-1/Bid interaction inhibition. Q07820. TR-FRET Mcl-1/Bid-Dy647 peptide binding, 1536-well. inhibition, % at 21.7 µM. hit rate 0.97% among 220,000. AID 1021;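 active = compounds that cut the binding signal by more than half at the single screening dose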;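 also: His-tagged Mcl-1 with europium anti-His antibody binding Bid BH3 peptide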
Target sequence (Q07820 whole entry, looked up): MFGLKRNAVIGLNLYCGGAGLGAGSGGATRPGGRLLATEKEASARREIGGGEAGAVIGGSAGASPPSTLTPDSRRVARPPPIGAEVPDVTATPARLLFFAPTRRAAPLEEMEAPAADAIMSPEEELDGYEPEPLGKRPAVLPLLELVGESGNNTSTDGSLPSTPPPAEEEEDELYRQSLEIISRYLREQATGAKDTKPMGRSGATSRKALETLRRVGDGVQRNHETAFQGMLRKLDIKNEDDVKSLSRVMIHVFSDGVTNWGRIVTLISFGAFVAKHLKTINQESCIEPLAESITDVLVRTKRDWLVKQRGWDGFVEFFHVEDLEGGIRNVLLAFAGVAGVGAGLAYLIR
T cell modulator = modulates CD8 T cell binding to vesicles; 2C CD8+ T cell-vesicle binding, flow cytometry; active compounds read low; response (vesicle binding), % at 7 µM; hit rate 0.068% among 330,000;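 active = response, share of CD8 T cells binding vesicles, and their 90th percentile fluorescence all below set limits, cut at about 80% in these data, passing the limit was not always enough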;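 also: values below 100% mean blocked vesicle binding to the CD8+ T cells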
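Material: 2C TCR transgenic mouse naive CD8+ T cells, MACS-purified. Also added: QL9-charged Drosophila Ld/ICAM-1/B7-1 vesicles. Timing: binding 1.5 h at 37 °C. Measured by: high-throughput flow cytometry with anti-B7-1 and anti-CD8 staining. Read-out: percent CD8+ FL2 mean versus row control. Controls: Unloaded micro-vesicles (low), QL9 vesicles with 0.7% DMSO (high).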
MCL1-BIM inh = inhibitors of human MCL1 binding to BIM-BH3 peptide; Q07820; GST-MCL1 / FITC-Bim-BH3 fluorescence polarization; inhibition, % at 10.9 µM; hit rate 0.68% among 320,000;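 active = inhibition above the mean inhibition of all tested compounds plus 3 SD, set per campaign, cut at about 40% in these data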;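 also: higher means more loss of mP so more displacement of Bim peptide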
Mcl-1 Bim block = human Bim-Mcl-1 interaction inhibition; Q07820; Bead-based flow cytometry, Bim peptide-Mcl-1 binding; inhibition, % at 10 µM; hit rate 0.1% among 190,000; in the data active = inhibition above about 40%
Mcl1-Noxa inh = disrupts binding of human Mcl-1 to Noxa peptide; TR-FRET Mcl-1/Noxa peptide binding, 2 h; Q07820; hit rate 1.5% among 220,000; inhibition, % at 21.7 µM; AID 1022;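 active = compounds that cut the protein-peptide binding signal by more than 50% relative to plate controls in a single-dose test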;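 also: His-tagged Mcl-1 with rhodamine Noxa BH3 peptide and terbium anti-His antibody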
A number is an active result; 0 = inactive; - = not tested or not shown. Hits are enriched below; roughly 2.3% of the tested compounds scored in any of these assays.

SMILES	DSG3 Ab inh	Mcl1 Bid PPI	T cell modulator	MCL1-BIM inh	Mcl-1 Bim block	Mcl1-Noxa inh
O=c1cc(-c2ccc([N+](=O)[O-])cc2)nc2cc(-c3ccc(F)cc3)[nH]n12	0	0	0	0	0	65
O=[N+]([O-])c1ccc(Cl)c2cccnc12	0	0	0	0	0	0
COc1ccc2c(=O)c3c(=O)n(-c4ccc(C)cc4)c(-c4ccccc4)nc3oc2c1	-	0	0	0	-	81.0
O=C(O)CNC(=O)/C(=C/c1ccco1)NC(=O)/C=C/c1ccccc1	0	0	0	0	0	0
O=C(CN1C(=O)NC2(CCCC2)C1=O)Nc1cccc(Cl)c1Cl	56.6	-	0	0	-	-
CC1Nc2ncnc(N3CCN(c4ccccc4)CC3)c2N(Cc2ccc(Br)cc2)C1=O (centres undefined)	0	-	0	0	-	-
O=c1ccc2c(o1)/C(=C/C=C(Cl)Cl)CCC2	0	59	0	0	0	0
O=C(/C=C/c1ccco1)Nc1cccc(C(=O)Nc2ccccc2C(=O)O)c1	0	0	0	0	-	57
Cc1ccc(NC(=O)CC2S/C(=N/N=C/c3c[nH]c4ccccc34)NC2=O)cc1 (centres undefined)	0	57.5	0	0	0	0
Nc1cccc(Nc2ccccc2)c1	0	0	0	0	0	0
CC(=O)Nc1ccc(C(=O)Nc2nc(-c3cccnc3)cs2)cc1	-	0	0	0	0	0
COc1ccc(CNC[C@H]2O[C@@H](n3ccc(=O)[nH]c3=O)[C@H](O)[C@@H]2O)cc1OC	0	-	-	-	-	-
COC(=O)[C@@H](NCc1cccc(CN[C@H](C(=O)OC)c2ccccc2)c1)c1ccccc1	0	-	0	0	-	-
NC1=NC(=O)C(Cc2ccc(Br)cc2)S1 (centres undefined)	0	-	0	0	-	-
O=C(O)C1CCCCC1C(=O)NCCCN1CCCC1=O (centres undefined)	0	-	0	0	-	-
CCCCN1CC(O)=C(c2nc(-c3ccc(Cl)cc3)cs2)C1=N	-	0	0	0	0	63.7
O=Cc1c(-c2ccccc2)nc2ccccn12	0	0	0	0	-	0
Cc1ccc(S(=O)(=O)Nc2nc3ccccc3nc2N2CCN(c3ccccc3F)CC2)cc1	0	0	0	0	0	50.9
Cc1cn(CC(=O)NCCc2c[nH]c3ccccc23)c(=O)[nH]c1=O	0	-	-	-	-	-
CCCCN(CC)CCNc1c(N2CCN(C(=O)OCC)CC2)c(=O)c1=O	0	0	0	0	0	75
Cc1csc(NC(=O)C2CCN(S(=O)(=O)c3cccs3)CC2)n1	0	84	0	0	0	0
CCCCn1c(SCC(=O)NCCOC)nc2ccc(N3CCOCC3)cc2c1=O	0	0	0	0	0	89
CN(C(=O)c1cc(COc2ccc(F)cc2Cl)on1)C1CCOC1 (centres undefined)	0	-	-	-	-	-
COc1ccc(-c2csc3nc(-c4cccnc4)nc(Cl)c23)cc1OC	0	0	0	0	0	58
CCOC(=O)C1=C(C)OC(=Cc2ccc(OC)cc2)C1=O	0	-	-	-	-	-
SMILES	DSG3 Ab inh	Mcl1 Bid PPI	T cell modulator	MCL1-BIM inh	Mcl-1 Bim block	Mcl1-Noxa inh
NC(=O)C1CCN(Cc2nc(-c3cccs3)no2)CC1	-	0	0	0	-	0
CCOC(=O)C(Cc1ccccc1)NC(=O)CCc1c(C)nc2nc(C)nn2c1C (centres undefined)	85.9	0	0	0	0	0
COc1ccc2nc(Nc3nc(CSc4nc5ccccc5[nH]4)cc(=O)[nH]3)nc(C)c2c1	0	56	0	0	0	0
Cc1cc(C)c2c(NC(=S)Nc3ccccc3)n[nH]c2n1	-	0	0	0	0	60
CC(C)CC1C(=O)N(Cc2cn(CCC3OCCO3)nn2)CCS(=O)(=O)N1Cc1ccc(-c2ccc(Cl)c(Cl)c2)cc1 (centres undefined)	0	-	-	-	-	-
CCC1(c2ccc(F)cc2)NC(=O)N(CC(=O)NC2CCCCCC2)C1=O (centres undefined)	-	-	0	-	-	-
CCn1c(CSc2nc3ccccc3s2)nnc1SCC(=O)c1ccc(Cl)cc1	0	0	0	0	0	0
CCOc1ccc(OCC)c(NC(=O)CN2CCN(c3cccc(C)c3)CC2)c1	0	0	0	0	0	0
CCCCN1C(=O)c2cccc3cc(O)cc(c23)C1=O	0	-	0	0	-	-
O=C(c1ccco1)N(CCC(c1ccccc1)c1ccco1)Cc1ccco1 (centres undefined)	-	0	0	0	0	62
Cc1ncc(CO)c(/C=N/Nc2ccc(C(F)(F)F)cn2)c1O	0	-	0	43.3	-	-
Cc1ccccc1C(=O)NC1CC2CCCC(C1)N2C(=O)Nc1ccccc1 (centres undefined)	-	-	0	0	-	-
O=C(COC(=O)c1ccc(NS(=O)(=O)c2cccs2)cc1)Nc1nc2c(F)c(F)c(F)cc2s1	0	0	-	-	0	71
NS(=O)(=O)c1ccc(CCNC(=O)C2CCN(S(=O)(=O)c3cccc4cccnc34)CC2)cc1	0	-	54	0	-	-
CCS(=O)(=O)N1CCC(NC(=O)C(Cc2cc(OC)ccc2OC)NC(C)=O)CC1 (centres undefined)	0	-	0	0	-	-
CCOC(=O)N1CCN(CC(O)COc2ccccc2[N+](=O)[O-])CC1 (centres undefined)	0	-	0	0	-	-
COc1cc(/C=C/[N+](=O)[O-])ccc1OCc1cccc(C(=O)O)c1	-	0	-	-	0	60
O=C(O)C1CC(c2ccc(F)cc2)=NO1 (centres undefined)	0	0	0	0	0	62.5
O=C(NC1CC1)c1cc(Cl)ccc1[N+](=O)[O-]	0	0	0	0	0	71.3
NS(=O)(=O)c1ccc(CCNC(=O)C2CCN(C(=O)Nc3ccccc3)CC2)cc1	57	-	0	-	-	-
Cc1ccccc1CN1CCN(C(=O)c2ccc(F)cc2)CC1	0	-	0	-	-	-
CS(=O)(=O)c1ccc2nc(NC(=O)c3ccccc3)sc2c1	0	-	0	0	-	-
O=C1NC(Cc2ccccc2)c2nc3ccccc3c(=O)n2-c2ccc(Cl)cc21 (centres undefined)	-	-	0	-	-	-
Oc1ccc(-c2csc(Nc3ncccn3)n2)c(O)c1	0	0	0	0	0	72
Cc1sc(NC(=O)CSc2nnc(-c3ccc(F)cc3)o2)c(C#N)c1C	-	59	0	0	0	0
SMILES	DSG3 Ab inh	Mcl1 Bid PPI	T cell modulator	MCL1-BIM inh	Mcl-1 Bim block	Mcl1-Noxa inh
CCOC(=O)Cn1c(=NC(=O)c2cccs2)sc2cc(C(=O)OC)ccc21	18	0	0	0	0	0
O=C(c1ccccc1)c1ccc(O)c(O)c1O	0	-	-	-	-	-
CCOC(=O)c1cn(-c2ccc([N+](=O)[O-])cc2)c2cc(Cl)c([N+](=O)[O-])cc2c1=O	61.8	0	0	0	0	0
Cc1cc(=O)oc2cc(OCC(=O)OCC(=O)Nc3ccc(C(C)C)cc3)ccc12	0	0	0	0	0	0
COc1ccc(-c2csc(NC(=S)NC(=O)c3cccs3)n2)cc1OC	0	0	-	-	0	82
NC(=O)CSc1nnc2sc3ccccc3n12	0	0	79.4	0	0	0
CCN(CC)C(=O)C1=C(C)N(CCC2=CCCCC2)C(=O)C(CC(=O)NC2CCCC2)C1 (centres undefined)	0	-	-	-	-	-
Cc1ccc(Cl)cc1N1CCN(c2cccc[n+]2C)CC1	0	0	0	0	0	0

Screens (PubChem BioAssay)
